# Screening data deposited in PubChem BioAssay by Broad Institute.
# The sample as a whole holds a higher share of hits than the screen did.
# IDH1 R132H inh: inhibitors of IDH1 R132H reductase, primary screen, biochemical, plate reader, single point; inhibition, % at 10 µM; diaphorase/resazurin fluorescence, 60 min; Isocitrate dehydrogenase [NADP] cytoplasmic (Homo sapiens), O75874; AID 624101, 2012; hit rate 0.18% among 70,000; in the data active means inhibition above about 34%; inconclusive means no clear call, values can overlap the other calls; inactive means below about 11%;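 further: 0% = DMSO and 100% = no enzyme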
# Target sequence (O75874 whole entry R132H): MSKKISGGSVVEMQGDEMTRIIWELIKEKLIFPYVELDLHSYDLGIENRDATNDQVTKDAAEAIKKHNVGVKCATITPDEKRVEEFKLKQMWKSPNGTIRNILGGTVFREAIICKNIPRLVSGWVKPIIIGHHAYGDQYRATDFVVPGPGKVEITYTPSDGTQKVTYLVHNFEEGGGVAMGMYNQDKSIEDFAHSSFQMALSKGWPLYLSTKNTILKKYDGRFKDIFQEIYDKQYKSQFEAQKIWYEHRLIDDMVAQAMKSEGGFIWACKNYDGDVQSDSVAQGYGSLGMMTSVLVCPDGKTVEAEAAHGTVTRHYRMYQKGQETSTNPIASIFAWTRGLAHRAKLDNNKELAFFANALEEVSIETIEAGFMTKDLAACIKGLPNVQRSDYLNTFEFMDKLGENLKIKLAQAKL
# GASC1 inh: inhibitors of GASC-1 (KDM4C) histone demethylase, primary screen, biochemical, single concentration HTS; Lysine-specific demethylase 4C (Homo sapiens), Q9H3R0; GST-KDM4C 2-372, H3K9me3 peptide, LANCE TR-FRET; inhibition, % at 12.5 µM; hit rate 0.15% among 96,000;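 active means mean replicate inhibition above about 25%, with at least 55% of replicates also reaching it, limit read from the data, passing the limit was not always enough; inconclusive means only one of those two conditions met; inactive means neither condition met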
#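 material = GST-tagged GASC-1 (JMJD2C) catalytic fragment, aa 2-372 | amount = enzyme final amount 10 nM | medium = HEPES buffer, pH 7.5, plus ascorbate | also added = H3K9me3 peptide substrate, Fe(II), 2-oxoglutarate | dosing = single dose | times = 30 min demethylation and 1 h detection at room temperature | detection = LANCE TR-FRET | read-out basis = Fall in 671/618 emission ratio as inhibition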
# T cruzi growth-1: T. cruzi intracellular proliferation inhibitors, primary screen, cell-based, beta-gal Tulahuen parasites, NIH3T3 host, luminescence; T. cruzi beta-gal in NIH3T3, GalScreen luminescence, 90 h; inhibition, % at 8.34 µM; hit rate 5.9% among 77,000;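 active means mean inhibition above about 93%, with at least 55% of replicates each passing it, limit read from the data, passing the limit was not always enough; inconclusive means only one of those two conditions holds; inactive means neither condition holds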
# T cruzi growth-2: T. cruzi intracellular proliferation inhibitors, confirmation, cell-based, NIH3T3 host, beta-gal parasite, luminescence, cherry-pick | shares compounds with T cruzi growth-1 | T. cruzi beta-gal in NIH3T3, GalScreen luminescence, 90 h | AID 651739, 2012 | inhibition, % at 8.35 µM | hit rate 72% among 5,600;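 active means mean replicate inhibition above about 95% and at least 55% of replicates individually reaching it, limit read from the data; inconclusive means only one of the two criteria is met; inactive means neither criterion is met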
# T cruzi growth-3: inhibitors of intracellular T. cruzi replication, confirmation, NIH3T3 host cells, beta-gal parasites, cherry-pick, set 2. shares compounds with T cruzi growth-1. T. cruzi beta-gal in NIH3T3, GalScreen luminescence, 90 h. inhibition, % at 2.09 µM. hit rate 21% among 5,600;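 active means mean inhibition above about 95%, with at least 55% of replicates also reaching it, limit read from the data; inconclusive means meets just one of the two conditions; inactive means meets neither condition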;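 further: plate controls were neutral control median for no effect and positive control median for full effect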
# NIH3T3 tox: cytotoxicity in mouse NIH/3T3 fibroblasts, confirmation, cytotoxicity control for T. cruzi proliferation inhibitor project, cell-based, cherry-pick, single point; shares compounds with T cruzi growth-1; NIH/3T3 viability, CellTiter-Glo ATP luminescence, 90 h; cytotoxicity (signal decrease), % at 8.35 µM; hit rate 14% among 5,600;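 active means mean signal decrease across replicates above about 35% based on untreated-well scatter, with enough replicates individually passing, limit read from the data; inconclusive means no rule stated though some were filed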;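 further: 0% = median of neutral control wells and 100% = median of positive control wells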
# NIH3T3 tox 2: NIH/3T3 fibroblast cytotoxicity, confirmation, cytotoxicity control, cell-based, cherry-pick, single point, set 2 | shares compounds with T cruzi growth-1 | NIH/3T3 viability, CellTiter-Glo ATP luminescence, 90 h | hit rate 56% among 5,600 | inhibition, % at 24.9 µM;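 active means mean loss of cell viability signal at or above a set limit, and enough replicates individually reaching it; inconclusive means meets only the mean limit or only the replicate share; inactive means meets neither condition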;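 further: 0% = median of neutral control wells and 100% = median of positive control wells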
# Numbers without * were called inactive; ? = inconclusive; · = no result given; + = active, no number; ! = a repeat was not active.
SMILES,IDH1 R132H inh,GASC1 inh,T cruzi growth-1,T cruzi growth-2,T cruzi growth-3,NIH3T3 tox,NIH3T3 tox 2
Cn1c(SCC(=O)Nc2cc(Cl)c(Cl)cc2Cl)nnc1-c1ccccc1,0,·,·,·,·,·,·
CC(=O)N1CC[C@H]2[C@H](CO)Nc3ccc(-c4ccc(F)cc4)cc3[C@H]21,·,1,64,·,·,·,·
COc1ccc(CN(C)C[C@H]2OCCCC[C@H](C)Oc3ccc(NS(=O)(=O)c4ccccc4)cc3C(=O)N([C@H](C)CO)C[C@H]2C)cc1,0,0,102*,108*,43,9,?
CO[C@@H]1CN(C)C(=O)c2ccc(NC(=O)C3CC3)cc2OC[C@H](C)N(Cc2cncnc2)C[C@@H]1C,0,0,24,·,·,·,·
O=C(Nc1ccccc1)N1CCCCN2[C@@H](CO)[C@@H](c3ccc(-c4ccccc4F)cc3)[C@@H]2C1,·,-2,95,·,·,·,·
C[C@@H]1CCCCO[C@@H](CN(C)C)[C@H](C)CN([C@@H](C)CO)C(=O)c2cc(NC(=O)c3ccncc3)ccc2O1,4,2,100*,-11,-38,-9,-4
C[C@@H]1CCCCO[C@@H](CN(C)C(=O)c2ccncc2)[C@H](C)CN([C@H](C)CO)C(=O)c2cc(NC(=O)NC3CCCCC3)ccc2O1,·,-4,3,·,·,·,·
COc1ccc(S(=O)(=O)N(C)C[C@@H]2OCCCC[C@@H](C)Oc3ccc(NC(=O)Nc4ccc(F)cc4)cc3C(=O)N([C@@H](C)CO)C[C@H]2C)cc1,·,0,111*,107*,87,0,14
CN(C)C(=O)c1cccc(-c2ccc([C@H]3[C@H](CO)N4CCCCN(CCC(F)(F)F)C[C@@H]34)cc2)c1,·,0,105*,109*,86,5,25*
C[C@@H]1CCCCO[C@H](CN(C)C(=O)CCC(F)(F)F)[C@H](C)CN([C@H](C)CO)C(=O)c2cc(N(C)C)ccc2O1,-1,0,38,·,·,·,·
CN(C)C(=O)C[C@@H]1CC[C@@H]2[C@@H](COc3ccc(NC(=O)C4CCC4)cc3C(=O)N2C)O1,·,0,·,·,·,·,·
C[C@H](CO)N1C[C@H](C)[C@H](CN(C)C(=O)CN(C)C)Oc2cc(C#Cc3ccccc3)ccc2S1(=O)=O,0,-2,-18,·,·,·,·
COCC(=O)N1[C@H](C#N)[C@@H](c2ccc(C#Cc3ccccc3F)cc2)[C@H]1CO,1,0,101*,98*,34,-1,2
CCC(=O)NC[C@H]1[C@H](c2ccc(C3=CCCC3)cc2)[C@H](CO)N1C(C)=O,·,-1,23,·,·,·,·
Cc1ccc(-c2nc3cc(Cl)cc(Cl)c3o2)cc1NC(=O)COc1ccccc1,0,·,·,·,·,·,·
O=C(c1ccc(F)cc1)N1CCCCN2[C@H](CO)[C@@H](c3ccc(/C=C/c4ccccc4)cc3)[C@H]2C1,·,1,108*,103*,78,21,104*
CO[C@H]1CN(C)C(=O)c2cc(NS(=O)(=O)c3ccccc3C)ccc2OC[C@H](C)N(C)C[C@@H]1C,0,2,-21,·,·,·,·
C[C@H](CO)N1C[C@H](C)[C@H](CN(C)C(=O)C2CCCCC2)OCCCC[C@H](C)Oc2ccc(NC(=O)Nc3ccc(F)cc3)cc2C1=O,·,0,83,·,·,·,·
O=C(c1cnc2ccccn12)C(F)(F)SCc1c(Cl)cccc1Cl,-1,·,·,·,·,·,·
CCNC(=O)C[C@H]1C=C[C@@H](NC(=O)C2CCC2)[C@@H](CO)O1,0,-3,·,·,·,·,·
C[C@@H]1CN([C@H](C)CO)S(=O)(=O)c2ccc(-c3cccc(F)c3)cc2O[C@H]1CN(C)S(=O)(=O)c1ccccc1,1,-2,?,92,51,65*,41*
C[C@@H]1CCCCO[C@H](CN(C)S(=O)(=O)c2ccccc2)[C@@H](C)CN([C@H](C)CO)C(=O)c2cc(NC(=O)Nc3ccc(C(F)(F)F)cc3)ccc2O1,-1,0,115*,?,-28,13,2
CNC(=O)C[C@@H]1CC[C@@H]2[C@@H](COc3ccc(NC(=O)Nc4cccc(Cl)c4)cc3C(=O)N2C)O1,·,-1,18,·,·,·,·
COc1ccccc1NC(=O)N1CCCCN2[C@H](C1)[C@H](c1ccc(C#CC3CCCC3)cc1)[C@@H]2CO,·,-2,92,·,·,·,·
CCCN(C)C[C@H]1OCCCC[C@@H](C)Oc2ccc(NC(=O)C3CCCCC3)cc2C(=O)N([C@H](C)CO)C[C@H]1C,·,-1,89,·,·,·,·
SMILES,IDH1 R132H inh,GASC1 inh,T cruzi growth-1,T cruzi growth-2,T cruzi growth-3,NIH3T3 tox,NIH3T3 tox 2
COc1ccc(-c2ccc3c(c2)[C@@H]2[C@@H](CCN2C(=O)C2CCC2)[C@H](CO)N3C)cc1,·,11,·,·,·,·,·
C[C@@H]1CN([C@H](C)CO)S(=O)(=O)c2ccc(C#Cc3ccccn3)cc2O[C@@H]1CN(C)CC1CC1,0,-2,34,·,·,·,·
C[C@H]1CN([C@@H](C)CO)S(=O)(=O)c2ccc(-c3cccc(F)c3)cc2O[C@@H]1CN(C)S(=O)(=O)c1ccccc1,0,-2,120*,96*,86,37*,41*
COc1ccc(S(=O)(=O)N(C)C[C@H]2OCCCC[C@H](C)Oc3ccc(N(C)C)cc3C(=O)N([C@H](C)CO)C[C@@H]2C)cc1,1,2,102*!,51,21,-25,-14
O=C(c1cccc(F)c1)N1CCCCN2[C@H](CO)[C@H](c3ccc(/C=C/c4ccccc4)cc3)[C@H]2C1,·,-4,111*,102*,81,91*,104*
COCC#Cc1ccc([C@@H]2[C@@H](CO)N3CCCCN(S(=O)(=O)c4ccccc4F)C[C@H]23)cc1,·,·,87,·,·,·,·
O=C(C[C@H]1CC[C@@H]2[C@H](COC[C@@H](O)CN2S(=O)(=O)c2ccc(F)cc2)O1)NCc1ccc(Cl)c(Cl)c1,·,-1,-15,·,·,·,·
CCCC#Cc1ccc2c(c1)O[C@H](CN(C)Cc1ccccn1)[C@H](C)CN([C@@H](C)CO)S2(=O)=O,-3,2,59,·,·,·,·
C[C@H](CO)N1C[C@H](C)[C@H](CN(C)C(=O)Nc2ccc3c(c2)OCO3)Oc2ccc(NC(=O)Nc3ccc4c(c3)OCO4)cc2CC1=O,-19,2,·,·,·,·,·
Cc1cc(C(=O)Nc2cccc3c2O[C@@H](CN(C)Cc2ccc(C(=O)Nc4ccccc4N)cc2)[C@@H](C)CN([C@H](C)CO)C3=O)n(C)n1,·,-2,106*,104*,98*,-7,-8
